Results from ChEMBL document CHEMBL1138066, “Semisynthetic maytansine analogues for the targeted treatment of cancer” (J Med Chem, 2006).

Experiments:
KB = assay: Cytotoxicity against human KB cell line by clonogenic plating efficiency assay after 72 hrs; type: functional, cell-based
In short: (§1)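 Clonogenic assay: 1000 cells per well in 6-well dishes, exposed to free maytansinoids (0 to 3 nM) for 72 h, then medium replaced with fresh medium. Colonies grown 7-10 days after plating, fixed and stained with 0.2% crystal violet in 10% formalin/PBS, counted. Surviving fraction = colonies in drug-treated wells / colonies in control wells; IC50 in nM.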

SK-BR-3 = assay: Cytotoxicity against human SK-Br-3 cell line by clonogenic plating efficiency assay after 72 hrs; type: functional, cell-based; conditions: SK-BR-3, 72 h; in short: as §1
HCT-15 = assay: Cytotoxicity against human HCT15 cell line by clonogenic plating efficiency assay after 72 hrs; type: cell-based; conditions: HCT-15, 72 h
MCF7 = assay: Cytotoxicity against human MCF7 cell line by clonogenic plating efficiency assay after 72 hrs; type: functional, cell-based; conditions: MCF7, 72 h
A549 = assay: Cytotoxicity against human A549 cell line by clonogenic plating efficiency assay after 72 hrs; type: functional, cell-based; conditions: A549, 72 h
SW-620 = assay: Cytotoxicity against human SW620 cell line by clonogenic plating efficiency assay after 24 hrs; conditions: SW-620, 24 h
A-431 = assay: Cytotoxicity against human A431 cell line by clonogenic plating efficiency assay after 72 hrs; type: functional, cell-based; conditions: A-431, 72 h
A-375 = assay: Cytotoxicity against human A375 cell line by clonogenic plating efficiency assay after 72 hrs; type: functional, cell-based; conditions: A-375, 72 h
In short: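 Clonogenic survival: 1000 cells per well were plated and exposed to free or antibody-conjugated maytansinoid (0 to 3 nM) for 72 h. Medium was then replaced with fresh medium, and colonies grew for a total of 7-10 days after plating. Colonies were fixed and stained with 0.2% crystal violet in 10% formalin/PBS, then counted. Surviving fraction = colonies in drug-exposed wells / colonies in control wells.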

OVCAR-3 = assay: Cytotoxicity against human Ovcar3 cell line by clonogenic plating efficiency assay after 24 hrs; conditions: OVCAR-3, 24 h

Row | SMILES | IC50 (KB) [nM] | IC50 (SK-BR-3) [nM] | further results
1 | COc1cc2cc(c1Cl)N(C)C(=O)CC(OC(=O)[C@H](C)N(C)C(=O)CC[C@@H](C)SSC)C1(C)OC1C(C)C1CC(O)(NC(=O)O1)C(OC)/C=C/C=C(\C)C2 (stereo partly specified) | 0.042 | 0.027 | 
2 | COc1cc2cc(c1Cl)N(C)C(=O)CC(OC(=O)[C@H](C)N(C)C(=O)CC[C@H](C)SSC)C1(C)OC1C(C)C1CC(O)(NC(=O)O1)C(OC)/C=C/C=C(\C)C2 (stereo partly specified) | 0.04 | 0.032 | 
3 | COc1cc2cc(c1Cl)N(C)C(=O)CC(OC(=O)[C@@H](C)N(C)C(=O)CCC(C)(C)SSC)C1(C)OC1C(C)C1CC(O)(NC(=O)O1)C(OC)/C=C/C=C(\C)C2 (stereo partly specified) | > 0.3 | > 0.3 | 
4 | COc1cc2cc(c1Cl)N(C)C(=O)CC(OC(=O)[C@H](C)N(C)C(=O)CCSSc1ccccc1)C1(C)OC1C(C)C1CC(O)(NC(=O)O1)C(OC)/C=C/C=C(\C)C2 (stereo partly specified) | 0.1 |  | 
5 | COc1cc2cc(c1Cl)N(C)C(=O)CC(OC(=O)[C@H](C)N(C)C(=O)CCC(C)(C)SSCCCC(=O)O)C1(C)OC1C(C)C1CC(O)(NC(=O)O1)C(OC)/C=C/C=C(\C)C2 (stereo partly specified) | 23 | 7.1 | 
6 | COc1cc2cc(c1Cl)N(C)C(=O)CC(OC(=O)[C@@H](C)N(C)C(=O)CC[C@H](C)SSC)C1(C)OC1C(C)C1CC(O)(NC(=O)O1)C(OC)/C=C/C=C(\C)C2 (stereo partly specified) | > 3 | > 3 | 
7 | COc1cc2cc(c1Cl)N(C)C(=O)CC(OC(=O)[C@@H](C)N(C)C(=O)CCCSSC)C1(C)OC1C(C)C1CC(O)(NC(=O)O1)C(OC)/C=C/C=C(\C)C2 (stereo partly specified) | 2 |  | 
8 | COc1cc2cc(c1Cl)N(C)C(=O)CC(OC(=O)[C@@H](C)N(C)C(=O)CCS)C1(C)OC1C(C)C1CC(O)(NC(=O)O1)C(OC)/C=C/C=C(\C)C2 (stereo partly specified) | > 3 | > 3 | 
9 | COc1cc2cc(c1Cl)N(C)C(=O)CC(OC(=O)[C@@H](C)N(C)C(=O)CCC(C)(C)S)C1(C)OC1C(C)C1CC(O)(NC(=O)O1)C(OC)/C=C/C=C(\C)C2 (stereo partly specified) | > 1 | 3.3 | 
10 | COc1cc2cc(c1Cl)N(C)C(=O)CC(OC(=O)[C@@H](C)N(C)C(=O)CCSSC)C1(C)OC1C(C)C1CC(O)(NC(=O)O1)C(OC)/C=C/C=C(\C)C2 (stereo partly specified) | 3 | 6 | 
11 | COc1cc2cc(c1Cl)N(C)C(=O)CC(OC(=O)[C@H](C)N(C)C(=O)CCSSC)C1(C)OC1C(C)C1CC(O)(NC(=O)O1)C(OC)/C=C/C=C(\C)C2 (stereo partly specified) | 0.029 | 0.014 | IC50 (HCT-15): 0.13 nM; IC50 (MCF7): < 0.03 nM; IC50 (A549): 0.12 nM; IC50 (SW-620): 0.04 nM; IC50 (A-431): < 0.03 nM; IC50 (A-375): 0.03 nM; IC50 (OVCAR-3): 0.05 nM
12 | COc1cc2cc(c1Cl)N(C)C(=O)CC(OC(=O)[C@H](C)N(C)C(=O)CCCSSC)C1(C)OC1C(C)C1CC(O)(NC(=O)O1)C(OC)/C=C/C=C(\C)C2 (stereo partly specified) | 0.0085 | 0.038 | 
13 | COc1cc2cc(c1Cl)N(C)C(=O)CC(OC(=O)[C@H](C)N(C)C(=O)CCSSC(C)CCC(=O)O)C1(C)OC1C(C)C1CC(O)(NC(=O)O1)C(OC)/C=C/C=C(\C)C2 (stereo partly specified) | 1.8 | 3.4 | 
14 | COc1cc2cc(c1Cl)N(C)C(=O)CC(OC(=O)[C@H](C)N(C)C(=O)CCC(C)S)C1(C)OC1C(C)C1CC(O)(NC(=O)O1)C(OC)/C=C/C=C(\C)C2 (stereo partly specified) | 0.077 | 0.031 | 
15 | COc1cc2cc(c1Cl)N(C)C(=O)CC(OC(=O)[C@H](C)N(C)C(=O)CCC(C)(C)SSC)C1(C)OC1C(C)C1CC(O)(NC(=O)O1)C(OC)/C=C/C=C(\C)C2 (stereo partly specified) | 0.0011 | 0.0032 | 
16 | COc1cc2cc(c1Cl)N(C)C(=O)CC(OC(=O)[C@H](C)N(C)C(=O)CCS)C1(C)OC1C(C)C1CC(O)(NC(=O)O1)C(OC)/C=C/C=C(\C)C2 (stereo partly specified) | 1.1 | 1.1 | 
17 | COc1cc2cc(c1Cl)N(C)C(=O)CC(OC(=O)[C@H](C)N(C)C(=O)CCC(C)(C)S)C1(C)OC1C(C)C1CC(O)(NC(=O)O1)C(OC)/C=C/C=C(\C)C2 (stereo partly specified) | 0.29 | 0.12 | 
18 | COc1cc2cc(c1Cl)N(C)C(=O)CC(OC(=O)[C@H](C)N(C)C(=O)CCSSCCC(=O)N(C)[C@@H](C)C(=O)OC1CC(=O)N(C)c3cc(cc(OC)c3Cl)C/C(C)=C/C=C/C(OC)C3(O)CC(OC(=O)N3)C(C)C3OC13C)C1(C)OC1C(C)C1CC(O)(NC(=O)O1)C(OC)/C=C/C=C(\C)C2 (stereo partly specified) | 0.14 | 0.1 | 
19 | COc1cc2cc(c1Cl)N(C)C(=O)CC(OC(=O)[C@@H](C)N(C)C(=O)CC[C@@H](C)SSC)C1(C)OC1C(C)C1CC(O)(NC(=O)O1)C(OC)/C=C/C=C(\C)C2 (stereo partly specified) | 2.4 | 2.2 | 
20 | COc1cc2cc(c1Cl)N(C)C(=O)CC(OC(=O)[C@H](C)N(C)C(=O)CCC(C)(C)SSC(C)(C)CCC(=O)N(C)[C@@H](C)C(=O)OC1CC(=O)N(C)c3cc(cc(OC)c3Cl)C/C(C)=C/C=C/C(OC)C3(O)CC(OC(=O)N3)C(C)C3OC13C)C1(C)OC1C(C)C1CC(O)(NC(=O)O1)C(OC)/C=C/C=C(\C)C2 (stereo partly specified) | 0.0016 | 0.0012 | 
21 | COc1cc2cc(c1Cl)N(C)C(=O)CC(OC(=O)[C@@H](C)N(C)C(=O)CCC(C)SSC)C1(C)OC1C(C)C1CC(O)(NC(=O)O1)C(OC)/C=C/C=C(\C)C2 (mixture of isomers) | 1.2 | 0.22 | 
22 | COc1cc2cc(c1Cl)N(C)C(=O)CC(OC(=O)[C@H](C)N(C)C(=O)CCC(C)SSC)C1(C)OC1C(C)C1CC(O)(NC(=O)O1)C(OC)/C=C/C=C(\C)C2 (mixture of isomers) | 0.011 | 0.0042 | 
23 | COc1cc2cc(c1Cl)N(C)C(=O)C[C@H](OC(=O)[C@H](C)N(C)C(C)=O)[C@]1(C)O[C@H]1[C@H](C)[C@@H]1C[C@@](O)(NC(=O)O1)[C@H](OC)/C=C/C=C(\C)C2 [MAYTANSINE] | 0.034 | 0.03 | IC50 (HCT-15): 0.75 nM; IC50 (MCF7): 0.044 nM; IC50 (A549): 0.16 nM; IC50 (SW-620): > 0.1 nM; IC50 (A-431): 0.04 nM; IC50 (A-375): 0.037 nM; IC50 (OVCAR-3): 0.1 nM
24 | COc1cc2cc(c1Cl)N(C)C(=O)CC(O)C1(C)OC1C(C)C1CC(O)(NC(=O)O1)C(OC)/C=C/C=C(\C)C2 (stereo unspecified) [MAYTANSINOL] | > 3 | 1.2 | 
25 | COc1cc2cc(c1Cl)N(C)C(=O)CC(OC(=O)[C@H](C)N(C)C(=O)CSSC)C1(C)OC1C(C)C1CC(O)(NC(=O)O1)C(OC)/C=C/C=C(\C)C2 (stereo partly specified) [METHYLDITHIOACETYL MAYTANSINOID] | 0.19 |  | 
